ChEMBL document CHEMBL1149185, “Uncharged AZT and D4T derivatives of phosphonoformic and phosphonoacetic acids as anti-HIV pronucleosides” (J Med Chem, 2004)

What was measured:
[1] = Half life for the hydrolysis of compound in human blood serum; assay type: ADME, cell-free, Plasma
MT4 [2] = test: 90% inhibition of HIV replication in MT-4 cells; assay type: functional, Homo sapiens
Method in brief: (§1)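 HIV-1-infected MT-4 cells (MOI 0.2-0.5; cells at 2 × 10^6 cells/mL, viability >90%) in RPMI-1640 with 10% FBS, L-glutamine, gentamycin and lincomycin. Cultured 3 days with compound at 0.001-100 µg/mL, triplicate per dose. Replication measured as p24 antigen by immunoassay.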

MT4 [3] = test: 50% inhibition of MT-4 cell proliferation.; assay type: functional; conditions: Homo sapiens, read-out: CD50 (the source's name)
Method in brief: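 MT-4 cells in RPMI-1640 with 10% FBS, cultured 3 days with compound at 0.001-200 µg/mL, triplicate per dose. Cell concentration and viability measured by trypan blue dye exclusion, and CD50 calculated.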

[4] = Half life for hydrolysis of compound in phosphate buffer of pH 7.2 at 20 degree C; assay type: ADME
MT4 [5] = test: 50% inhibition of HIV replication in MT-4 cells; assay type: functional; conditions: Homo sapiens, read-out: ID50 (the source's name); method in brief: as §1
MT4 [6] = test: Ratio of CD50 to ID50 was determined; assay type: functional, Homo sapiens

Row | Structure (SMILES) | half-life [1] [h] | ID90 (MT4 [2]) [µM] | CC50 (MT4 [3]) [µM] | half-life [4] [h] | IC50 (MT4 [5]) [µM] | IS (MT4 [6])
1 | CCOP(=O)(CC(N)=O)OCC1C=CC(n2cc(C)c(=O)[nH]c2=O)O1 (stereo not drawn) | > 24 | 18.8 | 268 | > 24 | 5.4 | 49.6
2 | CCOP(=O)(OCC1C=CC(n2cc(C)c(=O)[nH]c2=O)O1)C(=O)NCCc1ccccc1 (stereo not drawn) | – | – | 66.9 | > 20 | 0.043 | 1555
3 | CCOC(=O)CP(=O)(OCC1C=CC(n2cc(C)c(=O)[nH]c2=O)O1)OC1CCCCC1 (stereo not drawn) | – | – | 131 | – | > 10 | <13
4 | CCOP(=O)(CC(N)=O)OCC1OC(n2cc(C)c(=O)[nH]c2=O)CC1N=[N+]=[N-] (stereo not drawn) | – | 1.68 | 456 | > 20 | 0.29 | 1573
5 | CCOP(=O)(OCC1OC(n2cc(C)c(=O)[nH]c2=O)CC1N=[N+]=[N-])C(=O)NCCc1ccccc1 (stereo not drawn) | – | – | 177 | 10 | 0.009 | 19711
6 | CCOP(=O)(OCC1OC(n2cc(C)c(=O)[nH]c2=O)CC1N=[N+]=[N-])C(=O)NC (stereo not drawn) | – | 0.0072 | 113 | 6 | 0.00024 | 470416
7 | CCOC(=O)CP(=O)(OCC1OC(n2cc(C)c(=O)[nH]c2=O)CC1N=[N+]=[N-])OC1CCCCC1 (stereo not drawn) | – | 1.4 | 280 | > 8 | 0.4 | 700
8 | CCOP(=O)(OCC1OC(n2cc(C)c(=O)[nH]c2=O)CC1N=[N+]=[N-])C(N)=O (stereo not drawn) | 0.117 | 0.019 | 249 | 2.5 | 0.002 | 124300
9 | CCOP(=O)(OCC1C=CC(n2cc(C)c(=O)[nH]c2=O)O1)C(=O)NC (stereo not drawn) | – | 0.27 | 85.7 | 15 | 0.013 | 6592
10 | Cc1cn([C@H]2C=C[C@@H](CO)O2)c(=O)[nH]c1=O [STAVUDINE] | – | 23.8 | – | – | 0.24 | 1308
11 | Cc1cn([C@H]2C[C@H](N=[N+]=[N-])[C@@H](CO)O2)c(=O)[nH]c1=O [ZIDOVUDINE] | – | 0.75 | 188 | – | 0.017 | 11029
12 | CCOP(=O)(OCC1C=CC(n2cc(C)c(=O)[nH]c2=O)O1)C(N)=O (stereo not drawn) | 0.35 | 7.21 | 214 | 7 | 0.03 | 7143
13 | CCOC(=O)P(=O)(OCC)OCC1C=CC(n2cc(C)c(=O)[nH]c2=O)O1 (stereo not drawn) | – | 21.7 | 136 | 0.5 | 0.23 | 591
14 | CCOC(=O)CP(=O)(OCC)OCC1C=CC(n2cc(C)c(=O)[nH]c2=O)O1 (stereo not drawn) | – | – | 136 | > 8 | > 10 | <13
15 | CCOC(=O)P(=O)(OCC)OCC1OC(n2cc(C)c(=O)[nH]c2=O)CC1N=[N+]=[N-] (stereo not drawn) | – | 0.016 | 116 | 0.167 | 0.0071 | 16338
16 | CCOC(=O)CP(=O)(OCC)OCC1OC(n2cc(C)c(=O)[nH]c2=O)CC1N=[N+]=[N-] (stereo not drawn) | – | – | > 224 | – | 0.23 | >974
